Test results as given in ChEMBL document CHEMBL1134486, “Synthesis and biological evaluation of purine-containing butenolides” (J Med Chem, 2001).

How the values were obtained:
[1] = compound: COC1=C(OC)/C(=C/Cn2cnc3c(N)ncnc32)OC1=O; experiment: (§1) Rate of deamination in the presence of calf mucosal adenosine deaminase (ADA)
In short: (§2)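 Deamination rates followed with calf mucosal ADA (EC 3.5.4.4) in buffer solutions; Km and Vmax relative to adenosine as substrate; inhibition (Ki) assessed with adenosine as substrate.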

[2] = compound: COC1=C(OC)C(O)(CCn2cnc3c(N)ncnc32)OC1=O; experiment: as §1; in short: as §2

B1: Adenosine deaminase (Bos taurus), P56658 (protein)
chain: MAQTPAFNKPKVELHVHLDGAIKPETILYYGRKRGIALPADTPEELQNIIGMDKPLSLPEFLAKFDYYMPAIAGCREAVKRIAYEFVEMKAKDGVVYVEVRYSPHLLANSKVEPIPWNQAEGDLTPDEVVSLVNQGLQEGERDFGVKVRSILCCMRHQPSWSSEVVELCKKYREQTVVAIDLAGDETIEGSSLFPGHVKAYAEAVKSGVHRTVHAGEVGSANVVKEAVDTLKTERLGHGYHTLEDATLYNRLRQENMHFEVCPWSSYLTGAWKPDTEHPVVRFKNDQVNYSLNTDDPLIFKSTLDTDYQMTKNEMGFTEEEFKRLNINAAKSSFLPEDEKKELLDLLYKAYGMPSPASAEQCL
With B1 the Km [1] was 266 µM and the Km [2] was over 800 µM.
